{"source": "paper PMC8569251", "about": "(European journal of pharmaceutical sciences : official …, 2020)", "key": {"C. albicans yeast": {"tested_on": "C. albicans yeast", "experiment": "Antimicrobial activity", "type": "cell-based, C. albicans SC5314"}, "E. coli": {"tested_on": "E. coli", "experiment": "Antimicrobial activity", "type": "cell-based", "conditions": "24 h incubation; MIC100", "summary_of_the_method": "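E. coli from LB medium, inoculated into LB broth at 10⁵ CFU/mL in 96-well plates with test compound at 1–400 µg/mL. Concentrations re-tested in 1 µg/mL (low MIC) or 5 µg/mL (high MIC) steps. MIC is the lowest concentration giving 100% growth inhibition. Triplicate. Colistin positive control; compound-free culture negative control.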"}, "[1]": {"tested_on": "methicillin-resistant Staphylococcus aureus (MRSA) LAC300", "experiment": "Antimicrobial activity", "type": "cell-based", "conditions": "24 h, read-out: MIC, Bacteria S. aureus"}, "[2]": {"tested_on": "C. albicans hyphae (biofilm)", "experiment": "Inhibition of Candida biofilm", "type": "cell-based, C. albicans SC5314"}, "[3]": {"conditions": "experimental activities, −log MIC50, QSAR training set"}}}
{"compound": "Triton X-100", "values": [{"measurement": "erythrocyte hemolysis (positive control)", "setting": "human erythrocytes", "value": 100, "unit": "%"}]}
{"compound": "CC(=O)N1CCN(c2ccc(OCC3COC(Cn4ccnc4)(c4ccc(Cl)cc4Cl)O3)cc2)CC1", "note": "(stereo not shown) [Ketoconazole, reference compound]", "values": [{"measurement": "MIC", "setting": "C. albicans yeast; 24 h, read-out: MIC, C. albicans Yeast", "value": 3, "unit": "mg/L"}]}
{"compound": "Colistin [reference compound]", "values": [{"measurement": "MIC, Bacteria E. coli", "setting": "E. coli", "value": 5, "unit": "mg/L"}]}
{"compound": "CN[C@H](CC(C)C)C(=O)N[C@H]1C(=O)N[C@@H](CC(N)=O)C(=O)N[C@H]2C(=O)N[C@H]3C(=O)N[C@H](C(=O)N[C@H](C(=O)O)c4cc(O)cc(O)c4-c4cc3ccc4O)[C@H](O)c3ccc(c(Cl)c3)Oc3cc2cc(c3O[C@@H]2O[C@H](CO)[C@@H](O)[C@H](O)[C@H]2O[C@H]2C[C@](C)(N)[C@H](O)[C@H](C)O2)Oc2ccc(cc2Cl)[C@H]1O", "note": "[Vancomycin]", "values": [{"measurement": "MIC", "setting": "[1]", "value": 3, "unit": "mg/L"}]}
{"compound": "COc1cc(C=C2SC(=S)NC2=O)ccc1OCc1cccc(C(F)(F)F)c1", "note": "[SR7]", "values": [{"measurement": "MIC, Bacteria E. coli", "setting": "E. coli", "value": "100 ± 5", "unit": "mg/L"}, {"measurement": "MIC, C. albicans Yeast", "setting": "C. albicans yeast; 24 h incubation, lowest concentration inhibiting 100% of growth (MIC100)", "value": "125 ± 10", "unit": "mg/L"}, {"measurement": "pMIC50 Yeast", "setting": "C. albicans yeast; [3]", "value": 3.579, "unit": "M/L"}, {"measurement": "hyphae inhibition", "setting": "[2]; 10 μg/mL", "value": 90, "unit": "%"}, {"measurement": "MIC, C. albicans Hyphae", "setting": "[2]; 24 h incubation, 100% inhibition of biofilm (hyphal) formation (MIC100)", "value": "10 ± 3", "unit": "mg/L"}, {"measurement": "pMIC50 Hyphae", "setting": "[2]; [3]", "value": 4.764, "unit": "M/L"}]}
